Assay results reported in ChEMBL document CHEMBL1949651, “Hamamelitannin from witch hazel (Hamamelis virginiana) displays specific cytotoxic activity against colon cancer cells” (J Nat Prod, 2012).
Converted amounts (≈) assume the structure as drawn. The source made the active and inactive calls. The calls are words filed in the database; no cut-off is given here.

Experiments:
HT-29 [1] = assay: Induction of H2O2 production in human HT-29 cells at 100 ug/ml after 72 hrs by ferrous oxidation xylenol orange assay in presence of catalase; format: functional, cell-based
HT-29 [2] = assay: Induction of H2O2 production in human HT-29 cells at 100 ug/ml after 72 hrs by ferrous oxidation xylenol orange assay; format: functional, cell-based
HT-29 [3] = assay: Cell cycle arrest in human HT-29 cells assessed as accumulation at S phase at IC50 after 72 hrs by propidium iodide staining based flow cytometry; format: functional
Procedure, shortened: (§1)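 HT29 seeded 87 × 10^3 cells/well, 24 h at 37 °C, treated 72 h; hydroxyurea 1 mM as standard. Trypsinized cells stained in Tris-buffered saline with 50 μg/mL PI, 10 μg/mL DNase-free RNase, 0.1% Igepal CA-630, 1 h at 4 °C dark; flow cytometry at 488 nm; normalized G1/S/G2 percentages, three separate experiments.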

HT-29 [4] = assay: Antiproliferative activity against human HT-29 cells after 72 hrs by MTT assay in presence of H2O2 scavenger catalase; format: functional, cell-based; conditions: HT-29, 72 h
Procedure, shortened: (§2)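 HT29 (ATCC HTB-38) in DMEM with 10% heat-inactivated FCS, 0.1% streptomycin/penicillin; 3 × 10^3 cells/well, 24 h at 37 °C, then graded concentrations in fresh medium for 72 h, optionally with bovine liver catalase (100 U/mL). MTT (1 mg/mL in PBS) 1 h, formazan dissolved in DMSO, absorbance 550 nm; IC50 from dose–viability curves; three independent experiments.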

HT-29 [5] = assay: Induction of apoptosis in human HT-29 cells assessed as apoptotic cells at IC50 after 72 hrs by annexin V/propidium iodide-based flow cytometry; format: functional
Procedure, shortened: (§3)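 HT29 seeded, treated 72 h and harvested as for cell cycle; staurosporine 1 μM as control. Annexin+/PI− early apoptotic; annexin+/PI+ and annexin−/PI+ late apoptotic/necrotic; three separate experiments.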

HT-29 [6] = assay: Induction of apoptosis in human HT-29 cells assessed as necrotic cells at IC50 after 72 hrs by annexin V/propidium iodide-based flow cytometry; format: functional; procedure, shortened: as §3
[7] = system: Radical scavenging activity; assay: Antioxidant activity against DPPH assessed per micromol of radical after 30 mins by UV spectrophotometry; format: functional
Procedure, shortened: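 DPPH radical in solution; 30 min at room temperature in the dark, absorbance at 517 nm. Percentage absorbance loss [(1 − A/A0) × 100] plotted against sample amount over initial DPPH concentration; three independent determinations per point.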

HT-29 [8] = assay: Antiproliferative activity against human HT-29 cells after 72 hrs by MTT assay; format: functional, cell-based; conditions: HT-29, 72 h; procedure, shortened: as §2
[9] = Antioxidant activity against TNPTM assessed per micromol of radical after 48 hrs by UV spectrophotometry; format: functional
Procedure, shortened: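 As for HNTTM but with TNPTM radical, sample range 10–120 μM, 48 h incubation, absorbance at 378 nm; percentage absorbance loss versus sample over initial radical micromoles, dose–response curve, EC50 and ARP; three independent determinations.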

[10] = Antioxidant activity against HNTTM assessed per micromol of radical after 7 hrs by UV spectrophotometry; format: functional
Procedure, shortened: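 Polyphenols (2–62 μM, fresh) mixed 1:1 by volume with HNTTM (120 μM) in deoxygenated CHCl3–MeOH (2:1); 7 h at room temperature in the dark, absorbance at 384 nm. Percentage absorbance loss plotted against sample over initial radical micromoles; dose–response curve per sample, EC50 and ARP reported; three independent determinations.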

[11] = Antiproliferative activity against human NCM460 cells after 72 hrs by MTT assay; format: cell-based; conditions: NCM460, 72 h
Procedure, shortened: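 NCM460 normal colon mucosa epithelial cells in M3Base with 10% heat-inactivated FCS plus 2.5 mM D-glucose (5 mM final); 1 × 10^4 cells/well, 24 h at 37 °C, graded concentrations for 72 h. MTT 1 h, DMSO-dissolved formazan read at 550 nm; IC50 from dose–viability curves; three independent experiments.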

HT-29 [12] = assay: Cell cycle arrest in human HT-29 cells assessed as reduction of cells at G1 phase at IC50 after 72 hrs by propidium iodide staining based flow cytometry; format: functional; procedure, shortened: as §1
HT-29 [13] = assay: Cell cycle arrest in human HT-29 cells assessed as reduction of cells at G2 phase at IC50 after 72 hrs by propidium iodide staining based flow cytometry; format: functional; procedure, shortened: as §1

With `O=C(O[C@@H]1Cc2c(O)cc(O)cc2O[C@@H]1c1cc(O)c(O)c(O)c1)c1cc(O)c(O)c(O)c1` the Activity (HT-29 [1]) was “inactive” and the Activity (HT-29 [2]) was “Dose-dependent effect”.

With `O=C(OC[C@H]1OC(O)[C@@](O)(COC(=O)c2cc(O)c(O)c(O)c2)[C@@H]1O)c1cc(O)c(O)c(O)c1` (stereo partly specified) [HAMAMELITANNIN] the Activity (HT-29 [3]) was 16%, the IC50 (HT-29 [4]) was 13 µg/mL and the Activity (HT-29 [1]) was “inactive”. The Activity (HT-29 [5]) was 26%, the Activity (HT-29 [6]) was 14% and the EC50 [7] was 27.8 µg/µmol. For the same compound, the IC50 (HT-29 [8]) was 20 µg/mL (≈ 41.3 µM), the Activity (HT-29 [2]) was “Dose-dependent effect” and the EC50 [9] was 116 µg/µmol. For the same compound, the EC50 [10] was 71.2 µg/µmol and the IC50 [11] was > 100 µg/mL.

For `O=C(OC[C@H]1O[C@@H](OC(=O)c2cc(O)c(O)c(O)c2)[C@H](OC(=O)c2cc(O)c(O)c(O)c2)[C@@H](OC(=O)c2cc(O)c(O)c(O)c2)[C@@H]1OC(=O)c1cc(O)c(O)c(O)c1)c1cc(O)c(O)c(O)c1` [PENTAGALLOYL GLUCOSE], the Activity (HT-29 [3]) was 8%, the IC50 (HT-29 [4]) was 34 µg/mL and the Activity (HT-29 [1]) was “inactive”. The Activity (HT-29 [5]) was 11%, the Activity (HT-29 [6]) was 5% and the EC50 [7] was 23.8 µg/µmol. The IC50 (HT-29 [8]) was 28 µg/mL (≈ 29.8 µM), the Activity (HT-29 [2]) was “Dose-dependent effect” and the Activity (HT-29 [12]) was “Active”. It also gave an EC50 [9] of 2400 µg/µmol, an EC50 [10] of 54.8 µg/µmol and an IC50 [11] of 23 µg/mL (≈ 24.5 µM). The Activity (HT-29 [13]) was “Active”.
